A short description of experiment [1]: Cellular accumulation ratio (CAR) for chloroquine sensitive HB3 strain of Plasmodium falciparum. The experiment is classed as functional. In a few lines:
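IC50 for HB3 measured at a range of inoculum sizes in the [3H]-hypoxanthine 48 h assay. It is extrapolated to zero inoculum to give the absolute IC50. CAR is calculated as (measured IC50 − absolute IC50)/(absolute IC50 × fractional volume of parasitized RBC).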

The test system of experiment [2] is Plasmodium falciparum. Nature of the experiment: In vitro inhibition of chloroquine-sensitive Plasmodium falciparum HB3. The experiment is classed as functional, organism-based. An outline of the steps: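 HB3 parasites kept in human erythrocytes (2–5%) in RPMI 1640 with 25 mM HEPES, 32 mM NaHCO3, 10% human serum, gassed 3% O2/4% CO2/93% N2. 48 h assay: initial parasitemia 1%, 5% hematocrit, ethanol-dissolved drug (final <1% ethanol); [3H]-hypoxanthine (0.5 μCi) added at 24 h, counted after further 24 h. Triplicate; IC50 by probit interpolation of log dose–response.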

Experiment [3] has as its system Plasmodium falciparum. Nature of the experiment: In vitro inhibition of chloroquine-resistant Plasmodium falciparum K1. The experiment is classed as functional, organism-based. In a few lines: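 P. falciparum K1 (uncloned, Thailand) kept in human erythrocytes in RPMI 1640 with 25 mM HEPES, 32 mM NaHCO3, 10% human serum, under 3% O2/4% CO2/93% N2. Stocks in ethanol, final <1% ethanol. 48 h test at 1% initial parasitemia, 5% hematocrit, 37 °C; [3H]-hypoxanthine added at 24 h, incorporation counted at 48 h. IC50 by probit interpolation of log dose–response; triplicate.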

Regarding `CCN(CC)Cc1c(O)cc(F)c(Nc2ccnc3cc(Cl)ccc23)c1F`, the CAR in experiment [1] worked out at 922. In experiment [2], this molecule displayed an IC50 of 47.3 nM.

With `CCNCCCC(C)Nc1ccnc2cc(Cl)ccc12` (configuration not stated) [DESETHYLCHLOROQUINE], the CAR in experiment [1] was 682. Moreover, in experiment [2], half-maximal inhibition (IC50) required 17 nM.

For `CCN(CC)Cc1cc(Nc2ccnc3cc(Cl)ccc23)ccc1O`, the CAR in experiment [1] amounted to 12600. For the same molecule, the figures for the IC50 in experiment [2] and in experiment [3] (Plasmodium falciparum) were 3.7 nM and 27.2 nM, respectively.

For the molecule `CCN(CC)CCCC(C)Nc1ccnc2cc(Cl)ccc12` (configuration not stated), the CAR in experiment [1] is 1860.

Take `CCNCc1cc(Nc2ccnc3cc(Cl)ccc23)ccc1O` [DESETHYL AMODIAQUINE]: in experiment [1], the CAR was 6410. In experiment [2], this molecule showed an IC50 of 4.5 nM.

For `CC(C)(C)NCc1cc(Nc2ccnc3cc(Cl)ccc23)ccc1O` [N-TERT-BUTYL-AMODIAQUINE], the CAR in experiment [1] was determined as 21100. Also, the IC50 in experiment [2] came to 3.7 nM.

Turning to `CCN(CC)Cc1cc(Nc2ccnc3cc(Cl)ccc23)ccc1F`, the CAR in experiment [1] stood at 1710. In experiment [2], this molecule had an IC50 of 31.9 nM.

`CC(C)(C)NCc1cc(Nc2ccnc3cc(Cl)ccc23)cc(-c2ccc(Cl)cc2)c1`: the CAR in experiment [1] came out at 1200. The values for the IC50 in experiment [2] and in experiment [3] (Plasmodium falciparum) were 56.6 nM and 74.2 nM, respectively.

As to `CCN(CC)Cc1cccc(Nc2ccnc3cc(Cl)ccc23)c1`, the CAR in experiment [1] was found to be 3090. The molecule also yielded an IC50 in experiment [2] of 16.2 nM.

`CC(C)(C)NCc1cc(Nc2ccnc3cc(Cl)ccc23)cc(-c2ccc(Cl)cc2)c1O` [TEBUQUINE]: the CAR in experiment [1] amounted to 70200. In experiment [3], this molecule came in with an IC50 of 42.1 nM.

With `CC(C)(C)NCc1cc(Nc2ccnc3cc(Cl)ccc23)cc(-c2ccc(Cl)cc2)c1F` [FLOUROTEBUQUINE], the CAR in experiment [1] was determined as 1080. The IC50 in experiment [2] is 61.6 nM.

As to `CCN(CC)Cc1cc(Nc2ccnc3cc(Cl)ccc23)cc(F)c1O`, the CAR in experiment [1] was 1510. This molecule also returned an IC50 in experiment [2] of 55.2 nM.

Regarding `CCN(CC)Cc1cc(Nc2ccnc3cc(Cl)ccc23)cc(-c2ccc(Cl)cc2)c1F`, the figures for the IC50 in experiment [2] and in experiment [3] (Plasmodium falciparum) were 104 nM and 101 nM, respectively.

These data come from ChEMBL document CHEMBL1129934, “Synthesis, antimalarial activity, and molecular modeling of tebuquine analogues” (J Med Chem, 1997).
